{
  "source": "ChEMBL document CHEMBL4699585",
  "about": "“Evaluation of the Pharmacophoric Role of the O-O Bond in Synthetic Antileishmanial Compounds: Comparison between 1,2-Dioxanes and Tetrahydropyrans” (J Med Chem, 2020)",
  "key": {"Leishmania donovani [1]": {"system": "Leishmania donovani", "assay": "Antileishmanial activity against Leishmania donovani promastigotes assessed as reduction in parasite viability in presence of 100 uM iron chelator desferrioxamine measured after 24 hrs by microplate alamar blue assay", "type": "functional, organism-based", "how_it_was_run": "(§1)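 L. donovani promastigotes (MHOM/NP/02/BPK282/0cl4, late log/stationary phase) seeded at 10^6 cells/mL in complete HOMEM, preincubated 24 h at 26 °C with desferrioxamine at four nontoxic doses (1:2 dilutions). Compounds added over a range spanning each one's IC50. Viability read by alamarBlue absorbance at 550/630 nm. FIC values plotted as isobolograms. Duplicates.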"}, "Leishmania donovani [2]": {"system": "Leishmania donovani", "assay": "Antileishmanial activity against Leishmania donovani promastigotes assessed as reduction in parasite viability in presence of 50 uM iron chelator desferrioxamine measured after 24 hrs by microplate alamar blue assay", "type": "functional, organism-based", "how_it_was_run": "as §1"}, "Leishmania donovani [3]": {"system": "Leishmania donovani", "assay": "Antileishmanial activity against Leishmania donovani promastigotes assessed as reduction in parasite viability in presence of 25 uM iron chelator desferrioxamine measured after 24 hrs by microplate alamar blue assay", "type": "functional, organism-based", "how_it_was_run": "as §1"}, "Leishmania donovani [4]": {"system": "Leishmania donovani", "assay": "Antileishmanial activity against Leishmania donovani promastigotes assessed as reduction in parasite viability in presence of […] iron chelator desferrioxamine measured after 24 hrs by microplate alamar blue assay", "type": "functional, organism-based", "how_it_was_run": "as §1"}, "Leishmania donovani [5]": {"system": "Leishmania donovani", "assay": "Additive antileishmanial activity against Leishmania donovani promastigotes measured after 24 hrs in presence of iron chelator desferrioxamine by microplate alamar blue assay", "type": "functional, organism-based", "how_it_was_run": "as §1"}, "Leishmania donovani [6]": {"system": "Leishmania donovani", "assay": "Induction of ROS generation in Leishmania donovani promastigotes assessed as increase in intracellular ROS level at IC50 measured after 24 hrs by H2DCFDA probe based fluorimetry analysis", "type": "functional, organism-based"}, "Leishmania donovani [7]": {"system": "Leishmania donovani", "assay": "Induction of ROS generation in Leishmania donovani promastigotes assessed as increase in intracellular ROS level at IC50 measured up to 60 mins by H2DCFDA probe based fluorimetry analysis", "type": "functional, organism-based", "settings": "time min <=60"}, "Leishmania donovani [8]": {"system": "Leishmania donovani", "assay": "Antileishmanial activity against Leishmania donovani MHOM/MA(BE)/67/ITMAP263 promastigotes infected in primary mouse peritoneal macrophage assessed as reduction in parasite viability measured after 4 days by Giemsa staining-based assay", "type": "functional, organism-based", "settings": "MHOM/MA(BE)/67/ITMAP263, Peritoneal macrophage, 96 h"}, "[9]": {"assay": "Drug localization in cytoplasm of Leishmania donovani MHOM/NP/O2/BPK282/0cl4 promastigote at IC50 incubated for 40 to 45 mins by TO-PRO-3 dye based confocal microscopy analysis", "type": "ADME, subcellular", "settings": "time 40-45 min"}, "[10]": {"assay": "Drug localization in nucleus of Leishmania donovani MHOM/NP/O2/BPK282/0cl4 promastigote at IC50 incubated for 40 to 45 mins by TO-PRO-3 staining based confocal microscopy analysis", "type": "ADME, subcellular", "settings": "time 40-45 min"}, "[11]": {"assay": "Drug localization in kinetoplast of Leishmania donovani MHOM/NP/O2/BPK282/0cl4 promastigote at IC50 incubated for 40 to 45 mins by TO-PRO-3 staining based confocal microscopy analysis", "type": "ADME, subcellular", "settings": "time 40-45 min"}, "Leishmania donovani [12]": {"system": "Leishmania donovani", "assay": "Antileishmanial activity against amastigotes stage of Leishmania donovani D10 infected in mouse RAW264.7 cells assessed as reduction in cell viability incubated from 24 to 72 hrs by Giemsa staining-based assay", "type": "functional, organism-based", "settings": "D10, RAW264.7"}, "Leishmania donovani [13]": {"system": "Leishmania donovani", "assay": "Antileishmanial activity against sitamaquine-resistant wild type promastigote stage of Leishmania donovani MHOM/ET/67/HU3 infected in mouse macrophages assessed as reduction in parasite viability measured after 48 hrs by Giemsa staining-based assay", "type": "functional, organism-based", "settings": "MHOM/ET/67/HU3, Macrophage"}, "Leishmania donovani [14]": {"system": "Leishmania donovani", "assay": "Antileishmanial activity against wild type promastigote stage of Leishmania donovani LV9 infected in mouse macrophages assessed as reduction in parasite viability measured after 48 hrs by Giemsa staining-based assay", "type": "functional, organism-based", "settings": "LV9, 48 h"}, "[15]": {"assay": "Drug localization in Leishmania donovani MHOM/NP/O2/BPK282/0cl4 promastigote at IC50 […] by TO-PRO-3 dye based confocal microscopy analysis", "type": "ADME"}, "Leishmania donovani [16]": {"system": "Leishmania donovani", "assay": "Antileishmanial activity against HePC-resistant wild type promastigote stage of Leishmania donovani MHOM/ET/67/HU3 infected in mouse macrophages assessed as reduction in parasite viability measured after 48 hrs by Giemsa staining-based assay", "settings": "MHOM/ET/67/HU3, Macrophage"}, "Leishmania donovani [17]": {"system": "Leishmania donovani", "assay": "Induction of ROS generation in Leishmania donovani promastigotes at 22 uM measured after 24 hrs by H2DCFDA probe based fluorimetry analysis", "type": "functional, organism-based", "how_it_was_run": "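Late log/stationary L. donovani promastigotes seeded at 10^6 cells mL–1 in HOMEM with 20% FBS and treated 24 h at 26 °C; untreated cells served as negative control. Cells were washed in PBS (pH 7.4), loaded with 10 μM H2DCFDA and kept 35 min in the dark at 26 °C. DCF fluorescence read at ex 488/em 530 nm over 1–60 min. Three independent experiments, each in triplicate.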"}},
  "note": "Activity calls are given as the source filed them. The rule behind the calls is not given here.",
  "data": [
    {"smiles": "CCCCC1(CCCC)CO[C@@](C)(OC)[C@@H](CNCCCn2ccnc2)C1", "note": "(racemic)", "values": [
      {"measurement": "IC50", "setting": "Leishmania donovani [1]", "value": 4.6, "unit": "µM"},
      {"measurement": "IC50", "setting": "Leishmania donovani [2]", "value": 5.6, "unit": "µM"},
      {"measurement": "IC50", "setting": "Leishmania donovani [3]", "value": 5.3, "unit": "µM"},
      {"measurement": "IC50", "setting": "Leishmania donovani [4]", "value": 5.4, "unit": "µM"},
      {"measurement": "Activity", "setting": "Leishmania donovani [5]", "value": "Active"},
      {"measurement": "Activity", "setting": "Leishmania donovani [6]", "value": "Active"},
      {"measurement": "Activity", "setting": "Leishmania donovani [7]", "value": "Active"}
    ]},
    {"smiles": "NC[C@@H]1O[C@H](O[C@H]2[C@@H](O)[C@H](O[C@@H]3[C@@H](O)[C@H](N)C[C@H](N)[C@H]3O[C@H]3O[C@H](CO)[C@@H](O)[C@H](O)[C@H]3N)O[C@@H]2CO)[C@H](N)[C@@H](O)[C@@H]1O", "note": "[PAROMOMYCIN]", "values": [
      {"measurement": "IC50", "setting": "Leishmania donovani [8]", "value": 19.7, "unit": "µM"}
    ]},
    {"smiles": "CCCCC1(CCCC)C[C@H](CNCCCn2ccnc2)[C@](C)(OC)OO1", "note": "(racemic)", "values": [
      {"measurement": "IC50", "setting": "Leishmania donovani [1]", "value": 6.5, "unit": "µM"},
      {"measurement": "IC50", "setting": "Leishmania donovani [2]", "value": 9.3, "unit": "µM"},
      {"measurement": "IC50", "setting": "Leishmania donovani [3]", "value": 8.9, "unit": "µM"},
      {"measurement": "IC50", "setting": "Leishmania donovani [4]", "value": 6.6, "unit": "µM"},
      {"measurement": "Activity", "setting": "Leishmania donovani [5]", "value": "Active"},
      {"measurement": "Activity", "setting": "Leishmania donovani [6]", "value": "Active"},
      {"measurement": "Activity", "setting": "Leishmania donovani [7]", "value": "Active"}
    ]},
    {"smiles": "CCCCC1(CCCC)C[C@H](CNCCCCNc2ccc([N+](=O)[O-])c3nonc23)[C@](C)(OC)OO1", "note": "(racemic)", "values": [
      {"measurement": "Drug uptake", "setting": "[9]", "value": "Active"},
      {"measurement": "Drug uptake", "setting": "[10]", "value": "Not Active"},
      {"measurement": "Drug uptake", "setting": "[11]", "value": "Active"}
    ]},
    {"smiles": "OCCCCCCC1CCOOC2(CCCCCCCCCCC2)OOC1", "note": "(configuration not stated)", "values": [
      {"measurement": "IC50", "setting": "Leishmania donovani [12]", "value": 6.7, "unit": "µM"}
    ]},
    {"smiles": "C=CCO[C@@]1(C(F)(F)F)O[C@@H]2C[C@@]3(C)C[C@H]4[C@H](C)CC[C@@H]([C@H]1C)[C@@]24OO3", "values": [
      {"measurement": "IC50", "setting": "Leishmania donovani [13]", "value": 1600, "unit": "nM"},
      {"measurement": "IC50", "setting": "Leishmania donovani [14]", "value": 6.3, "unit": "µM"}
    ]},
    {"smiles": "COc1ccc(N[C@@]2(C(F)(F)F)O[C@@H]3C[C@@]4(C)C[C@H]5[C@H](C)CC[C@@H]([C@H]2C)[C@@]35OO4)cc1", "values": [
      {"measurement": "IC50", "setting": "Leishmania donovani [13]", "value": 380, "unit": "nM"},
      {"measurement": "IC50", "setting": "Leishmania donovani [14]", "value": 1.5, "unit": "µM"}
    ]},
    {"smiles": "CCCCC1(CCCC)CO[C@@](C)(OC)[C@@H](CNCCCCNc2c3ccc(Cl)cc3nc3ccc(OC)cc23)C1", "note": "(racemic)", "values": [
      {"measurement": "Drug uptake", "setting": "[15]", "value": "Active"}
    ]},
    {"smiles": "CCCCCCCCCCCCCCCCOP(=O)([O-])OCC[N+](C)(C)C", "note": "[MILTEFOSINE]", "values": [
      {"measurement": "IC50", "setting": "Leishmania donovani [16]", "value": 68.1, "unit": "µM"},
      {"measurement": "IC50", "setting": "Leishmania donovani [13]", "value": 1900, "unit": "nM"},
      {"measurement": "Activity", "setting": "Leishmania donovani [17]", "value": "Active"}
    ]}
  ]
}
